Source: ChEMBL document CHEMBL1156225, “Ircinialactams: subunit-selective glycine receptor modulators from Australian sponges of the family Irciniidae” (Bioorg Med Chem, 2010)
The source made the active and inactive calls. No cut-off for these calls is given here.

Experiments:
Format in all cases: functional, cell-based
[1] = molecular target: T1, Glycine receptor subunit alpha-3 (Homo sapiens, UniProt O75311); test: Antagonist activity at human recombinant alpha 3 GlyR expressed in HEK293 cells assessed as inhibition of glycine current influx by whole cell patch clamp assay
T1 sequence (O75311 whole entry): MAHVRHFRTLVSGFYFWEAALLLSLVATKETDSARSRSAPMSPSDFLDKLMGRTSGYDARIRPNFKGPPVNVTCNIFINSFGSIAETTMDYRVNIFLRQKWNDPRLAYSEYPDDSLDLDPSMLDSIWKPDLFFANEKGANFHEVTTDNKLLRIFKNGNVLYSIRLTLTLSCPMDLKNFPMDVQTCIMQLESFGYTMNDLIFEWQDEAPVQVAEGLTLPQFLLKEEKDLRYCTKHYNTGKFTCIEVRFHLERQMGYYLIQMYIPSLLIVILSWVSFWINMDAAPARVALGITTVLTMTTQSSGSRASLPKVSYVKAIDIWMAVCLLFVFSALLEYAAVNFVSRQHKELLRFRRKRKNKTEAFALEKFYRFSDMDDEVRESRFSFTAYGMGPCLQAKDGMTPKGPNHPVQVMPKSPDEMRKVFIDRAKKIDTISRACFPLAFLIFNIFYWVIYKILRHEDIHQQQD

[2] = molecular target: T2, Glycine receptor subunit alpha-1 (Homo sapiens, UniProt P23415); test: Agonist activity at human recombinant alpha 1 GlyR expressed in HEK293 cells assessed as potentiation of glycine current by whole cell patch clamp assay
T2 sequence (P23415 whole entry): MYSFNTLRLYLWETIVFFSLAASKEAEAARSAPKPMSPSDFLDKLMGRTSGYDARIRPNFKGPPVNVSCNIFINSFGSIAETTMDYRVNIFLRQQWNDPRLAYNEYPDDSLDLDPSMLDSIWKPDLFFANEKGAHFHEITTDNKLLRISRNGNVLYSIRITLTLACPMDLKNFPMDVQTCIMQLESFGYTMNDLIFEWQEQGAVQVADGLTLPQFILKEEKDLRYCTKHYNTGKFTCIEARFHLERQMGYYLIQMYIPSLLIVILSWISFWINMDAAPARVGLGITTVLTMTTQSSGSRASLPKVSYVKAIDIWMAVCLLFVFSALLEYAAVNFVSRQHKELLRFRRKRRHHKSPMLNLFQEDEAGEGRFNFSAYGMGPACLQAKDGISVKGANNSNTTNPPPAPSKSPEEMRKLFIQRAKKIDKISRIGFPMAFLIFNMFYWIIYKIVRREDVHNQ

[3] = molecular target: T2, Glycine receptor subunit alpha-1; test: (§1) Antagonist activity at human recombinant alpha 1 GlyR expressed in HEK293 cells assessed as inhibition of glycine current influx by whole cell patch clamp assay
[4] = molecular target: T1, Glycine receptor subunit alpha-3; test: Agonist activity at human recombinant alpha 3 GlyR expressed in HEK293 cells assessed as potentiation of glycine current by whole cell patch clamp assay
[5] = molecular target: T3, Glycine receptor subunit alpha-3 (Homo sapiens) (UniProt O75311); test: Agonist activity at human recombinant alpha 3 GlyR expressed in HEK293 cells assessed as potentiation of glycine current up to 100 uM by whole cell patch clamp assay
T3 sequence (whole entry): T1 sequence (O75311 whole entry)

[6] = molecular target: T4, Glycine receptor subunit alpha-1 (Homo sapiens) (UniProt P23415); test: Agonist activity at human recombinant alpha 1 GlyR expressed in HEK293 cells assessed as potentiation of glycine current at 100 uM by whole cell patch clamp assay relative to EC20 glycine maximum response
T4 sequence (whole entry): T2 sequence (P23415 whole entry)

[7] = molecular target: T3, Glycine receptor subunit alpha-3 (Homo sapiens); test: Agonist activity at human recombinant alpha 3 GlyR expressed in HEK293 cells assessed as potentiation of glycine current at 100 uM by whole cell patch clamp assay relative to EC20 glycine maximum response
[8] = molecular target: T4, Glycine receptor subunit alpha-1 (Homo sapiens); test: as §1
[9] = molecular target: T5, Glycine receptor subunit alpha-2 (Homo sapiens) (UniProt P23416); test: Antagonist activity at human recombinant alpha 2 GlyR expressed in HEK293 cells assessed as inhibition of glycine current influx by whole cell patch clamp assay
T5 sequence (whole entry): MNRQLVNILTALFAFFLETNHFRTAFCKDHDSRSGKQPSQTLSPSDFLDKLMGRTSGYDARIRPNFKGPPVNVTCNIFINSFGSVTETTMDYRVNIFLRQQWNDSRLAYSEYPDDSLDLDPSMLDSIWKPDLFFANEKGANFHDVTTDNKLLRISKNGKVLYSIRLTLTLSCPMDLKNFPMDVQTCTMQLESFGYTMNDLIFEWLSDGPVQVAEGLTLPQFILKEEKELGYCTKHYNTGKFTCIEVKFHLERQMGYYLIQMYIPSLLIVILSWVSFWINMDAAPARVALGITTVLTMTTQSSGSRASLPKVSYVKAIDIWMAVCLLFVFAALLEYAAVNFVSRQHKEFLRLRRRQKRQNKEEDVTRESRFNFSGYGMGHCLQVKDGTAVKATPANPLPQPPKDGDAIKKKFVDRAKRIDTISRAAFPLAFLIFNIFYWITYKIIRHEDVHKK
Method in brief: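 HEK293 cells transiently expressing α2 GlyR, recorded by conventional whole-cell patch clamp. Current was activated with EC20 glycine (50 µM), and compound was applied at 10 µM together with glycine. Response is expressed as % of control glycine current, averaged from six cells.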

[10] = molecular target: T4, Glycine receptor subunit alpha-1 (Homo sapiens); test: Antagonist activity at human recombinant alpha 1 GlyR expressed in HEK293 cells assessed as inhibition of glycine current influx up to 30 uM by whole cell patch clamp assay
[11] = molecular target: T4, Glycine receptor subunit alpha-1 (Homo sapiens); test: Agonist activity at human recombinant alpha 1 GlyR expressed in HEK293 cells assessed as potentiation of glycine current at 1 to 10 uM by whole cell patch clamp assay
[12] = molecular target: T5, Glycine receptor subunit alpha-2 (Homo sapiens); test: Antagonist activity at human recombinant alpha 2 GlyR expressed in HEK293 cells assessed as inhibition of glycine current influx at 10 uM by whole cell patch clamp assay
[13] = molecular target: T4, Glycine receptor subunit alpha-1 (Homo sapiens); test: Agonist activity at human recombinant alpha 1 GlyR expressed in HEK293 cells assessed as potentiation of glycine current up to 100 uM by whole cell patch clamp assay

SMILES	IC50 ([1]; read-out: IC50)	EC50 ([2]; hek293)	IC50 [3]	EC50 [4]	IC50 ([1]; hek293)	other results
C/C(=C\CCC1=CCN(CC(=O)O)C1=O)CC/C=C(\C)CCC[C@H](C)CC(=O)O [IRCINIALACTAM C]	30 µM	Not Active	Not Active	Not Active		
CC1=C(O)/C(=C/C(C)/C=C/C=C(\C)CCCC(C)CCCc2ccoc2)OC1=O (stereo unspecified)		Not Active	Not Active	Not Active	Not Active	
CC1=C(O)/C(=C/[C@@H](C)CCC/C(C)=C/CCC(C)(O)CCCC2=CC(=O)N(CC(=O)O)C2)OC1=O (stereo partly specified) [8-HYDROXYIRCINIALACTAM B]			Not Active		Not Active	Activity [5]: inactive; EC50 ([2]; read-out: EC50): 0.5 µM; Activity [6]: 330%; Activity [7]: 183%
Cc1c(C(=O)c2cccc3ccccc23)c2cccc3c2n1[C@H](CN1CCOCC1)CO3						Activity [8]: Active; Activity [9]: Active; Activity [10]: inactive
CC1=C(O)/C(=C/[C@@H](C)CCC/C(C)=C\CC/C(C)=C/CCc2ccoc2)OC1=O		Not Active	Not Active	Not Active	Not Active	
CC(C)(C)C1(O)CC[S+]([O-])CC1 (stereo unspecified)						Activity [11]: 135%
CC1=C(O)/C(=C/C(C)/C=C/C=C(\C)CCCc2coc(Cc3ccoc3)c2)OC1=O (stereo unspecified) [COMETIN A]		Not Active	Not Active	Not Active	Not Active	
CCOC(=O)C(O)(C[C@@H](C)CCC/C(C)=C/CC/C(C)=C/CCC1=CCN(CC(=O)O)C1=O)C(C)(O)C(=O)O (stereo partly specified) [IRCINIALACTAM D]	30 µM	Not Active	Not Active	Not Active		
CC1=C(O)/C(=C/[C@@H](C)CCC/C(C)=C/CC/C(C)=C/CCc2ccoc2)OC1=O		Not Active	Not Active	Not Active	Not Active	
C/C(=C\CCC1=CCN(CC(=O)O)C1=O)CC/C=C(\C)CCC[C@@H](C)CC(=O)O	30 µM	Not Active	Not Active	Not Active		
CC1=C(O)/C(=C/[C@@H](C)CCC/C(C)=C/CCC(C)(O)CCCc2ccoc2)OC1=O (stereo partly specified)	7 µM		Not Active	Not Active		EC50 ([2]; read-out: EC50): 1.2 µM; inhibition [12]: 87%; Activity [10]: Active; Activity [6]: 215%
CCCCCCC(C)(C)c1cc(O)c2c(c1)OC(C)(C)[C@@H]1CC=C(CO)C[C@@H]21						Activity [8]: Active; Activity [9]: Active; Activity [10]: inactive
CC1=C(O)/C(=C/[C@@H](C)CCC/C(C)=C/CCC(C)(O)CCCC2=CCN(CC(=O)O)C2=O)OC1=O (stereo partly specified) [8-HYDROXYIRCINIALACTAM A]			Not Active	Not Active	Not Active	Activity [13]: inactive; Activity [6]: 217%
CC1=C(O)/C(=C/[C@@H](C)CCC/C(C)=C/CC/C(C)=C/CCC2=CCN(CC(=O)O)C2=O)OC1=O [IRCINIALACTAM A]	30 µM		Not Active	Not Active		Activity [13]: inactive; Activity [6]: 140%
CCCCCCC(C)(C)c1cc(OC)c([C@H]2C=C(CO)[C@@H]3C[C@H]2C3(C)C)c(OC)c1						Activity [8]: Active; Activity [9]: Active; Activity [10]: inactive
